This is an account of results in ChEMBL document CHEMBL4265927, “Systematic variation of the benzoylhydrazine moiety of the GluN2A selective NMDA receptor antagonist TCN-201” (Eur J Med Chem, 2018).

Each structure is given as a SMILES string. Activity calls are given as the source filed them. The calls are words filed in the database; no cut-off is given here.

Holding throughout (type): cell-based
Assay [1] in a line: Negative allosteric modulation of GluN1a/GluN2A receptor (unknown origin) expressed in Xenopus laevis oocytes assessed as inhibition of (S)-glutamate/glycine-induced channel current at 200 nM at -70 mV holding potential in presence of 1 to 30 uM glycine by two electrode voltage clamp based electrophysiology assay. As to conditions: Homo sapiens. The method, boiled down:
(§1)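 Oocytes co-injected with 0.8 ng each of rat GluN1a and GluN2A cRNA were recorded by TEVC at room temperature in Mg2+-free Ba2+-Ringer, pH 7.4. Compound was fixed at 200 nM. Currents were evoked by (S)-glutamate with glycine at 1, 3, 10 and 30. There were 3 oocytes per glycine level. Mean inhibition was fitted linearly (y = a + b*x) to give intercept and slope.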

For assay [2], the species on record is Homo sapiens. Put plainly: Negative allosteric modulation of GluN1a/GluN2A receptor (unknown origin) expressed in Xenopus laevis oocytes assessed as inhibition of (S)-glutamate/glycine-induced channel current at 200 nM at -70 mV holding potential in presence of 30 uM glycine by two electrode voltage clamp based electrophysiology assay. The method, boiled down: as §1

A short description of assay [3]: Negative allosteric modulation of GluN1a/GluN2A receptor (unknown origin) expressed in Xenopus laevis oocytes assessed as inhibition of (S)-glutamate/glycine-induced channel current at 200 nM at -70 mV holding potential in presence of 1 to 10 uM glycine by two electrode voltage clamp based electrophysiology assay. As to conditions: Homo sapiens. The gist of the method:
as §1

A short description of assay [4]: Negative allosteric modulation of GluN1a/GluN2A receptor (unknown origin) expressed in Xenopus laevis oocytes assessed as inhibition of (S)-glutamate/glycine-induced channel current at -70 mV holding potential in presence of 3 uM glycine by two electrode voltage clamp based electrophysiology assay. Conditions: Homo sapiens.
Assay [5] is described as follows: Negative allosteric modulation of GluN1a/GluN2A receptor (unknown origin) expressed in Xenopus laevis oocytes assessed as inhibition of (S)-glutamate/glycine-induced channel current at 500 nM at -70 mV holding potential by two electrode voltage clamp based electrophysiology assay relative to control TCN-201. Conditions: Homo sapiens. The gist of the method: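 The screen ran on GluN1a/GluN2A oocytes (0.8 ng of each rat cRNA) by room-temperature TEVC in Mg2+-free Ba2+-Ringer, pH 7.4, with (S)-glutamate/glycine activation. Compounds were at 500 nM. Inhibition was normalized to that of the reference antagonist at 500 nM, tested in the same series of experiments. n is the number of independent oocytes.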

The nature of assay [6]: Negative allosteric modulation of GluN1a/GluN2A receptor (unknown origin) expressed in Xenopus laevis oocytes assessed as inhibition of (S)-glutamate/glycine-induced channel current at -70 mV holding potential in presence of 10 uM glycine by two electrode voltage clamp based electrophysiology assay. As to conditions: Homo sapiens. The method, boiled down: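 Rat wild-type GluN1a and GluN2A cRNA (0.8 ng each) injected into defolliculated oocytes. TEVC at room temperature in Mg2+-free Ba2+-Ringer (10 mM HEPES, 90 mM NaCl, 1 mM KCl, 1.5 mM BaCl2, pH 7.4). Compound was diluted from DMSO stock into (S)-glutamate/glycine agonist solution over a 1 nM–10 range. There were 5 oocytes per concentration. The logistic fit had minimal and maximal inhibition fixed at 0% and 100%.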

Assay [7] in a line: Negative allosteric modulation of GluN1a/GluN2B receptor (unknown origin) expressed in Xenopus laevis oocytes assessed as inhibition of (S)-glutamate/glycine-induced channel current at 10 uM at -70 mV holding potential by two electrode voltage clamp based electrophysiology assay. Conditions: Homo sapiens. The gist of the method: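 For selectivity, oocytes received 0.8 ng GluN1a plus 0.8 ng GluN2B rat cRNA. TEVC was at room temperature in Mg2+-free Ba2+-Ringer, pH 7.4, with (S)-glutamate/glycine stimulation. Compounds were at 10 µM, giving 0.1% DMSO in the test solution. There were 4–5 oocytes per compound.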

For assay [8], the species on record is Homo sapiens. Nature of the assay: Negative allosteric modulation of GluN1a/GluN2A receptor (unknown origin) expressed in Xenopus laevis oocytes assessed as inhibition of (S)-glutamate/glycine-induced channel current at 200 nM at -70 mV holding potential in presence of 1 to 3 uM glycine by two electrode voltage clamp based electrophysiology assay. The gist of the method: as §1

As to `Cc1ncc(CNC(=O)c2cnc(CNS(=O)(=O)c3ccc(F)c(F)c3)c(C)n2)s1`, the inhibition result in assay [1], in assay [2] and in assay [3] was “Active” throughout. In assay [4], the IC50 came out at 198 nM.

`O=C(NNS(=O)(=O)c1ccccc1)c1ccc(CNS(=O)(=O)c2ccc(F)c(Cl)c2)cc1`: the Ratio in assay [5] is 0.58.

As to `O=C(NNC(=O)c1ccncn1)c1ccc(CNS(=O)(=O)c2ccc(F)c(Cl)c2)cc1`, the Ratio in assay [5] is 0.92.

`O=C(NNC(=O)c1ccc(CNS(=O)(=O)c2cccc(Br)c2)cc1)c1ccccc1`: in assay [6], the concentration for half-maximal inhibition (IC50) is 204 nM.

With `O=C(NNC(=O)c1cc2ccccc2[nH]1)c1ccc(CNS(=O)(=O)c2ccc(F)c(Cl)c2)cc1`, in assay [5], the Ratio is 1.28.

As to `O=C(Cc1ccccc1)NNC(=O)c1ccc(CNS(=O)(=O)c2ccc(F)c(Cl)c2)cc1`, in assay [5], the Ratio came out at 0.64.

Regarding `O=C(NNC(=O)c1cccs1)c1ccc(CNS(=O)(=O)c2cccc(Br)c2)cc1`, the inhibition entry in assay [1] and in assay [3] was “Active” throughout. In addition, in assay [7], the inhibition entry was “inactive”. Moreover, the IC50 in assay [6] turned out to be 222 nM.

As to `O=S(=O)(NCc1ccc(-c2nnc(-c3ccccc3)o2)cc1)c1ccc(F)c(Cl)c1`, the Ratio in assay [5] was 0.31.

On to `O=C(NNC(=O)c1cc2ccccc2s1)c1ccc(CNS(=O)(=O)c2ccc(F)c(Cl)c2)cc1`, for which the Ratio in assay [5] is 0.58.

Consider `O=C(NNC(=O)c1ccc(CNS(=O)(=O)c2ccc(F)c(Cl)c2)cc1)c1ccccc1`, for which the inhibition result in assay [7] and in assay [8] was “inactive” in each case. Also, the inhibition entry in assay [2] and in assay [3] was “Active” throughout. Further, in assay [6], the IC50 came out at 512 nM.

`O=C(O)CCC(=O)NNC(=O)c1ccc(CNS(=O)(=O)c2ccc(F)c(Cl)c2)cc1`: in assay [5], the Ratio was 0.3.

As to `O=C(NNC(=O)c1cccs1)c1ccc(CNS(=O)(=O)c2ccc(F)c(Cl)c2)cc1`, the Ratio in assay [5] is 1.35. Besides, the inhibition entry in assay [1] and in assay [3] was “Active” in each case. The inhibition entry in assay [7] is “inactive”. Also, the IC50 in assay [6] is 198 nM.

`O=C(NNC(=O)c1ccc2ccccc2c1)c1ccc(CNS(=O)(=O)c2ccc(F)c(Cl)c2)cc1`: the Ratio in assay [5] was 0.44.

Regarding `O=C(NNC(=O)c1ccc[nH]1)c1ccc(CNS(=O)(=O)c2ccc(F)c(Cl)c2)cc1`, the Ratio in assay [5] turned out to be 1.2.

Turning to `O=C(NNCc1ccccc1)c1ccc(CNS(=O)(=O)c2ccc(F)c(Cl)c2)cc1`, the Ratio in assay [5] is 0.73.

For the compound `O=C(NNC(=O)c1ccco1)c1ccc(CNS(=O)(=O)c2ccc(F)c(Cl)c2)cc1`, the Ratio in assay [5] was determined as 1.1.

On to `O=C(NNC(=O)N1CCOCC1)c1ccc(CNS(=O)(=O)c2ccc(F)c(Cl)c2)cc1`, for which, in assay [5], the Ratio stood at 0.52.

Turning to `CC(C(O)c1ccc(O)cc1)N1CCC(Cc2ccccc2)CC1` (configuration not stated), the inhibition result in assay [7] was “inactive”.

Regarding `O=C(NNC(=O)c1c[nH]c2ccccc12)c1ccc(CNS(=O)(=O)c2ccc(F)c(Cl)c2)cc1`, in assay [5], the Ratio came out at 1.33. In addition, the inhibition entry in assay [1] and in assay [3] was “Active” throughout. The inhibition result in assay [7] was “inactive”. Also, the half-inhibitory concentration (IC50) in assay [6] worked out at 216 nM.
